ChEMBL document CHEMBL1147483, “Novel p38 inhibitors with potent oral efficacy in several models of rheumatoid arthritis” (Bioorg Med Chem Lett, 2004)

How the values were obtained:
Homo sapiens = species: Homo sapiens; experiment: Inhibition of LPS/IFN-gamma stimulated TNF-alpha release in human peripheral blood mononuclear cells after 3h of incubation.; assay type: functional, cell-based
How it was run: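 Human PBMCs from healthy volunteers incubated with inhibitor and stimulated with LPS/IFN-γ for 3 h. TNF-α in supernatants measured by ELISA; IC50 derived.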

Rattus norvegicus [1] = experiment: Percent swelling of joints in rats immunized with Mycobacterium tuberculosis was determined on day 20 after 25 mg/kg peroral administration; assay type: functional; conditions: route oral
How it was run: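 Female Wistar rats (adjuvant-induced arthritis) immunized with Mycobacterium tuberculosis on day 0; compounds given orally at 25 mg/kg twice daily (2 × 25 mg/kg p.o. per day) from day 14 to day 20; joint swelling measured on day 20 and expressed as % swelling.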

Cytochrome P450 3A4 = Cytochrome P450 3A4 (Homo sapiens, UniProt P08684); experiment: Inhibition of human cytochrome P450 3A4; assay type: ADME
Chain of Cytochrome P450 3A4 (P08684 whole entry): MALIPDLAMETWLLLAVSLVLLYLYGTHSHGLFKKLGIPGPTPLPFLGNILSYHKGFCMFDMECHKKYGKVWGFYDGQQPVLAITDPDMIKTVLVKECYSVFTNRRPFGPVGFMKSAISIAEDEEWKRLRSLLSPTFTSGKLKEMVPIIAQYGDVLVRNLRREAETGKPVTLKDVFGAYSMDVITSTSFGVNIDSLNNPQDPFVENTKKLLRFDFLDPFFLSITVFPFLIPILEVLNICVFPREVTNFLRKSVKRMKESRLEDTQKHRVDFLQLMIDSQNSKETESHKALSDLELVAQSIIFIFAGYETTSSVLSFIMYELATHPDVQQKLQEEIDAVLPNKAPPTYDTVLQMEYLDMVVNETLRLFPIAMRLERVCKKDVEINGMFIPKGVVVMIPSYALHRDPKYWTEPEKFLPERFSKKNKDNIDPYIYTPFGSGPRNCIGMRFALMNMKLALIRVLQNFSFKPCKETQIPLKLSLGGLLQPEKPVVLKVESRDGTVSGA

[2] = molecular target: Tyrosine-protein kinase ABL1 (Homo sapiens, UniProt P00519); experiment: Inhibition of human c-Abl
How it was run: (§1)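 In-house kinase selectivity panel against human kinases; IC50 (µM) determined.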

Mus musculus [3] = experiment: Dose required to inhibit of LPS (20 mg/kg, injected i.v. 1 hr […] dosing) induced TNF-alpha release in mice upon oral administration; assay type: functional
[4] = molecular target: Vascular endothelial growth factor receptor 2 (Homo sapiens, UniProt P35968); experiment: Inhibition of human vascular endothelial growth factor receptor 2; how it was run: as §1
[5] = Oral bioavailability; assay type: ADME, organism-based; conditions: rat, in vivo
Cytochrome P450 1A2 = molecular target: T1, Cytochrome P450 1A2 (Homo sapiens, UniProt P05177); experiment: Inhibition of human cytochrome P450 1A2; assay type: ADME
T1 sequence (P05177 whole entry): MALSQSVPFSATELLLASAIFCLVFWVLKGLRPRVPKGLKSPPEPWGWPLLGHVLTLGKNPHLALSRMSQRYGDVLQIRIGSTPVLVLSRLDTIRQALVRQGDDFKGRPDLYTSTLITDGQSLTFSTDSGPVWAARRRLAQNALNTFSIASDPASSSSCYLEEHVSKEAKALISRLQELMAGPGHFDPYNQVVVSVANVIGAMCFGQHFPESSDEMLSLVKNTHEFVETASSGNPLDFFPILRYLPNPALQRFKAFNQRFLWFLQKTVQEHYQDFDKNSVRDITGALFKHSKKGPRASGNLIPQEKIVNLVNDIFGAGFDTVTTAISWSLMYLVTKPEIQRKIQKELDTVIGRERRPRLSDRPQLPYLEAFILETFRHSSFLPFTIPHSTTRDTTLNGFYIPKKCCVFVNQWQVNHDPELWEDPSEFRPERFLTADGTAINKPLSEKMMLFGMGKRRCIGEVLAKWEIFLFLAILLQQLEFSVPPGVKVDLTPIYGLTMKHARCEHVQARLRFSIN

[6] = molecular target: Insulin-like growth factor 1 receptor (Homo sapiens, UniProt P08069); experiment: Inhibition of human insulin-like growth factor I receptor; how it was run: as §1
Chain of Insulin-like growth factor 1 receptor (P08069 31-736 limits assumed): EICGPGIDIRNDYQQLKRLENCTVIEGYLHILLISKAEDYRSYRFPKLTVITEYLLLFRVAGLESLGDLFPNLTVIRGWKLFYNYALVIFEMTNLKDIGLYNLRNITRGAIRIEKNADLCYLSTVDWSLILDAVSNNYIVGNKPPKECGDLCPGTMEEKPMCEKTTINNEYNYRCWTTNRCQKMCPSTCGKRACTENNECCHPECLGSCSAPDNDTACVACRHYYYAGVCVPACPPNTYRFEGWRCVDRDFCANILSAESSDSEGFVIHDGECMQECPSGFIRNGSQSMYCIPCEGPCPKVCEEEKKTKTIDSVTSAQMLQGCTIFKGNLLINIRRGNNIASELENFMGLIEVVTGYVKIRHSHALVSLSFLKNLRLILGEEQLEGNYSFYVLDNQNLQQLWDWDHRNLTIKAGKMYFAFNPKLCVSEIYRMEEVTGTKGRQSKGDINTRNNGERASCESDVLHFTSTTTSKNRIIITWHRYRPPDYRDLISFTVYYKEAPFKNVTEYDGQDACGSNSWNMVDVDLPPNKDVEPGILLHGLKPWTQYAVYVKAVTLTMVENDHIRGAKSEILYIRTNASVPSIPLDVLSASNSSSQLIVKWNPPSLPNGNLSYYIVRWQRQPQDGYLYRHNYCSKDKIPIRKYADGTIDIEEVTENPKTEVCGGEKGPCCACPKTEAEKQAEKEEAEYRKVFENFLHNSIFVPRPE
Chain of Insulin-like growth factor 1 receptor (P08069 741-1367 limits assumed): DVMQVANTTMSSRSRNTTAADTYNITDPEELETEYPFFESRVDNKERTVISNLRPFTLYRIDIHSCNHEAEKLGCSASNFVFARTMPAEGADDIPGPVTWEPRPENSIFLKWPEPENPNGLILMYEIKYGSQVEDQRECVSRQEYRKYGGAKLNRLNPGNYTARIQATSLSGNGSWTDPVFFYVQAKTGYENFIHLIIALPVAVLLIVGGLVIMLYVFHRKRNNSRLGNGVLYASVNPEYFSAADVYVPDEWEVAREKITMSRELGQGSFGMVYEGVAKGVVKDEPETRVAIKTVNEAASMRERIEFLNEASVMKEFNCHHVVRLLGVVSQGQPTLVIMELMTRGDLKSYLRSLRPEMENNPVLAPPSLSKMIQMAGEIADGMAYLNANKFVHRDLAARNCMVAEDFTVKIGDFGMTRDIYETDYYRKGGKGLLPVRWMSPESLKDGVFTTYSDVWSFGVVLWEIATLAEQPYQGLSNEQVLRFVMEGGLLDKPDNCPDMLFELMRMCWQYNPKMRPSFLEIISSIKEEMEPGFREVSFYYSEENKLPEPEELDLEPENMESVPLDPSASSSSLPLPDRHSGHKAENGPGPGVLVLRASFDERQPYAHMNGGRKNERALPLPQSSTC

Rattus norvegicus [7] = experiment: Dose required to inhibit bovine nasalseptum type II collagen induced arthritis in rats after administration on day 13; assay type: functional; conditions: 312 h
How it was run: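 Female WAG×BUF/F1 rats immunized intradermally with bovine nasal septum type II collagen in Freund's incomplete adjuvant; swelling starts ~10 days after immunization. Oral dosing once daily for 10 days, beginning day 13 when swelling was nearly maximal. ED50 (mg/kg p.o.) derived for inhibition of joint swelling.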

[8] = Half life was determined; assay type: ADME, organism-based; conditions: rat, in vivo
[9] = molecular target: Prostaglandin G/H synthase 1 (Homo sapiens, UniProt P23219); experiment: Inhibition of human prostaglandin G/H synthase 1, COX-1
Chain of Prostaglandin G/H synthase 1 (P23219 whole entry): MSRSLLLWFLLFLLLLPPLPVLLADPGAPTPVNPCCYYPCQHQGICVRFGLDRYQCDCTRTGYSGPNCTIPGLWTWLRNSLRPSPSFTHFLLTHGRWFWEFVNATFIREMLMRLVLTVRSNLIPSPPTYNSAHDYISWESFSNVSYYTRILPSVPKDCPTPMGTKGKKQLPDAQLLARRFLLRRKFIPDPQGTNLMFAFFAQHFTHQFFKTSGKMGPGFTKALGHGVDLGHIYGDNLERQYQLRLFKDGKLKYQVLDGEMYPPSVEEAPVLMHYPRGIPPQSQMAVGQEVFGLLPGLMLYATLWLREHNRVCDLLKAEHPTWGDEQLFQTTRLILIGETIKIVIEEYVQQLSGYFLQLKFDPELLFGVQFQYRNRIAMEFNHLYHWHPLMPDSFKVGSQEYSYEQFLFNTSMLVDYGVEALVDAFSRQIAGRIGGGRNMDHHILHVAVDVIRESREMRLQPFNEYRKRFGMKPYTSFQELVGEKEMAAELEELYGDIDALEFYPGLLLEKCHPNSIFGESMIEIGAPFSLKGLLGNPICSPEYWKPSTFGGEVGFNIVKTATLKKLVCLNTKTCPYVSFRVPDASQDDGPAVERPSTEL

Mus musculus [10] = experiment: Inhibition of LPS induced TNF-alpha release in mice following p.o. administration.; assay type: functional; parameters: concentration or dose not given beside the values
How it was run: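 LPS (20 mg/kg) given i.v. 1 h after dosing. Blood taken 1 h later; plasma TNF-α by mouse-specific ELISA. Reported as % inhibition or as ED50 (mg/kg p.o.).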

[11] = molecular target: Mast/stem cell growth factor receptor Kit (Homo sapiens, UniProt P10721); experiment: Inhibition of human c-Kit kinase; how it was run: as §1
Chain of Mast/stem cell growth factor receptor Kit (P10721 whole entry): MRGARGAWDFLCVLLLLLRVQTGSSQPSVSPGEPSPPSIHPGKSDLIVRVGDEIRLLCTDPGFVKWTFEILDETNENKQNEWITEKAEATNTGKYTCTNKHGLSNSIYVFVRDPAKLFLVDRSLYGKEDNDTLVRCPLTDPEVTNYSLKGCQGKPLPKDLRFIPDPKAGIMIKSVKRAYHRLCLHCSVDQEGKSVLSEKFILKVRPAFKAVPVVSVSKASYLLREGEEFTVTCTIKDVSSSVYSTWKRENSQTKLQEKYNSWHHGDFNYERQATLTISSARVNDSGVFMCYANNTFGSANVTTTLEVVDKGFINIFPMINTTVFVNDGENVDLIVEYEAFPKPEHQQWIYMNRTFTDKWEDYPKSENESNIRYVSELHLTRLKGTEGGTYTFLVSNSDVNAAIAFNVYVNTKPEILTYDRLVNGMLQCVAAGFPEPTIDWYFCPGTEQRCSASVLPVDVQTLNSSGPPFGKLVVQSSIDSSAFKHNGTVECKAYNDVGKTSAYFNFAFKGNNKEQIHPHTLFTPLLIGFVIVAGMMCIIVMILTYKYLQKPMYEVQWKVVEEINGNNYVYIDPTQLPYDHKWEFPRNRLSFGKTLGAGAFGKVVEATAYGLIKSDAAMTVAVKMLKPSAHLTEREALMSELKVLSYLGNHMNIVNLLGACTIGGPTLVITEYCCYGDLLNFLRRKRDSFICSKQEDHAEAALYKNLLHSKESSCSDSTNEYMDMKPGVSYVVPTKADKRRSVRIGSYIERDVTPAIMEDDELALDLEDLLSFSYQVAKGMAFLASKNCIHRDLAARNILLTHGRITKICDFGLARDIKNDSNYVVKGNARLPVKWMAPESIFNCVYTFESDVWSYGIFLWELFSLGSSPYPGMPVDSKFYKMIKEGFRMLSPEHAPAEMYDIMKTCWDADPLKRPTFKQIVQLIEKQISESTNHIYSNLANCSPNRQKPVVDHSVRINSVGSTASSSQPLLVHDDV

[12] = molecular target: Mitogen-activated protein kinase 9 (Homo sapiens, UniProt P45984); experiment: Inhibition of human c-Jun N-terminal kinase 2; how it was run: as §1
[13] = molecular target: Mitogen-activated protein kinase 14 (Mus musculus, UniProt P47811); experiment: Inhibition of murine phosphorylated His-Mitogen-activated protein kinase p38 alpha.
Chain of Mitogen-activated protein kinase 14 (P47811 whole entry): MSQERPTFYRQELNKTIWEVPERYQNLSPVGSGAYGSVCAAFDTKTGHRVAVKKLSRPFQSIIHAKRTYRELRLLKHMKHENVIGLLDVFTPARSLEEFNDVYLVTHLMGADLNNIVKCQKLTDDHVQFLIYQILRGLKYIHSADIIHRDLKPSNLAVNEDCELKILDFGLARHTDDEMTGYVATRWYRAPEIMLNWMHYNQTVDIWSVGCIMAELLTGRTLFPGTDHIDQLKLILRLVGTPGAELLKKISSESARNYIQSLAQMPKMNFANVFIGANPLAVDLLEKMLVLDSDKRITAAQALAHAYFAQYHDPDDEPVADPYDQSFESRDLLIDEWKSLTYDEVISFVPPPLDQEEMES

[14] = molecular target: Mitogen-activated protein kinase 8 (Homo sapiens, UniProt P45983); experiment: Inhibition of human c-Jun N-terminal kinase 1; how it was run: as §1
Chain of Mitogen-activated protein kinase 8 (P45983 whole entry): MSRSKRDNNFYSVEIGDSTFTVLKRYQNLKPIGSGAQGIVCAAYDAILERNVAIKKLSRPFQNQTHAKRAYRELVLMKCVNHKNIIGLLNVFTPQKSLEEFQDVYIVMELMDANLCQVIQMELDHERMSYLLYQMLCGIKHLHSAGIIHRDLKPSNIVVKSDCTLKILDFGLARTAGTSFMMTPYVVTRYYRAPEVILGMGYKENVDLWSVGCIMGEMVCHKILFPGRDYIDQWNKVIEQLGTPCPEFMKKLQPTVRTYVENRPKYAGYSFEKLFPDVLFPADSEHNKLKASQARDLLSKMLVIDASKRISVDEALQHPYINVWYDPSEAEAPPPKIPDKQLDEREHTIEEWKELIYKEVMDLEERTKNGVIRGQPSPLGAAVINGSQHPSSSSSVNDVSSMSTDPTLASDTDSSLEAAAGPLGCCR

Cytochrome P450 2D6 = Cytochrome P450 2D6 (Homo sapiens, UniProt P10635); experiment: Inhibition of human cytochrome P450 2D6; assay type: ADME
Cytochrome P450 2C9 = Cytochrome P450 2C9 (Homo sapiens, UniProt P11712); experiment: Inhibition of human cytochrome P450 2C9; assay type: ADME
Chain of Cytochrome P450 2C9 (P11712 whole entry): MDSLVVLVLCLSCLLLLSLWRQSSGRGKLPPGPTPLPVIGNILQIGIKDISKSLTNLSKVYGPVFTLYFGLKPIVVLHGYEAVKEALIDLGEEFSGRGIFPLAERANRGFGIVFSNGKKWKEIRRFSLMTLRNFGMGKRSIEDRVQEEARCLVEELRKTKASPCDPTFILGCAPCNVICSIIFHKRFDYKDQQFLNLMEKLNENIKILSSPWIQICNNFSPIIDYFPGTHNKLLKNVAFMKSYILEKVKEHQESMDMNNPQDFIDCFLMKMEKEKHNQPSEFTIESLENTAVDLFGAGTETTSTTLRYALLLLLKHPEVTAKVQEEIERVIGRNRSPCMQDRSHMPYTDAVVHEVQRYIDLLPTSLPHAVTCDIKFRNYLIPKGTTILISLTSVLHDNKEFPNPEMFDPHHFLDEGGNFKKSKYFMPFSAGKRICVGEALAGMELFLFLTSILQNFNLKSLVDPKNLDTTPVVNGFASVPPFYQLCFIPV

[15] = molecular target: Cyclin-dependent kinase 1 (Homo sapiens, UniProt P06493); experiment: Inhibition of human cyclin-dependent kinase 1; how it was run: as §1
Chain of Cyclin-dependent kinase 1 (P06493 whole entry): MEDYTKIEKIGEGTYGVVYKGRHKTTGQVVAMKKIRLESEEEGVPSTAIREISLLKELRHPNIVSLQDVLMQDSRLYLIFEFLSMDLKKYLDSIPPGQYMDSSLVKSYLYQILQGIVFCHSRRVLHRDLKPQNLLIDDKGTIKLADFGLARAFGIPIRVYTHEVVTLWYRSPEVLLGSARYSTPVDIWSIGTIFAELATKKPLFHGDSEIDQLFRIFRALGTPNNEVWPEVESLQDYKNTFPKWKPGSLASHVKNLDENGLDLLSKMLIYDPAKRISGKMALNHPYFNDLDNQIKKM

[16] = molecular target: Proto-oncogene tyrosine-protein kinase Src (Homo sapiens, UniProt P12931); experiment: Inhibition of human c-Src; how it was run: as §1
[17] = molecular target: Hepatocyte growth factor receptor (Homo sapiens, UniProt P08581); experiment: Inhibition of human Met proto-oncogene tyrosine kinase
[18] = molecular target: RAF proto-oncogene serine/threonine-protein kinase (Homo sapiens, UniProt P04049); experiment: Inhibition of human RAF proto-oncogene serine/threonine-protein kinase; how it was run: as §1
[19] = molecular target: T2, Epidermal growth factor receptor (Homo sapiens, UniProt P00533); experiment: Inhibition of human Epidermal growth factor receptor, HER-1
[20] = molecular target: T2, Epidermal growth factor receptor; experiment: Inhibition of human epidermal growth factor receptor

## CN1CCC(O)(c2cn(-c3ccnc(NC4CCCC4)n3)c(-c3cccc(C(F)(F)F)c3)n2)CC1
Homo sapiens
  IC50: 1 nM
Rattus norvegicus [1]
  Swelling: 58%
Cytochrome P450 3A4
  IC50: > 2000 nM
[2]
  IC50: > 10000 nM
Mus musculus [3]
  ED50: 1.07 mg/kg
[4]
  IC50: > 10000 nM
[5]
  bioavailability: 23.2%
Cytochrome P450 1A2
  IC50: > 2000 nM
[6]
  IC50: > 10000 nM
Rattus norvegicus [7]
  ED50: 9.51 mg/kg
[8]
  half-life: 3.5 h
[9]
  IC50: > 80000 nM
Mus musculus [10]
  Inhibition: 94%
[11]
  IC50: > 10000 nM
[12]
  IC50: 4660 nM
[13]
  IC50: 29 nM
[14]
  IC50: > 10000 nM
Cytochrome P450 2D6
  IC50: > 2000 nM
Cytochrome P450 2C9
  IC50: > 2000 nM
[15]
  IC50: > 10000 nM
[16]
  IC50: > 10000 nM

## C[C@H](Nc1nccc(-n2cc(C3(O)CCN(C)CC3)nc2-c2ccc(F)cc2)n1)c1ccccc1
Mus musculus [10]
  Inhibition: 94%
[13]
  IC50: 4 nM

## C[C@H](Nc1cc(-c2sc(C3(O)CCN(C)CC3)nc2-c2ccc(F)cc2)ccn1)c1ccccc1
Homo sapiens
  IC50: 1 nM
Mus musculus [10]
  Inhibition: 94%
[13]
  IC50: 5 nM

## C[C@H](Nc1nccc(-n2c(-c3ccc(F)cc3)nc3nc(N4CCN(C)CC4)ccc32)n1)c1ccccc1
Homo sapiens
  IC50: 1 nM
Mus musculus [10]
  Inhibition: 83%
[13]
  IC50: 6 nM

## C[C@H](Nc1nccc(-c2oc(C3(O)CCN(C)CC3)nc2-c2ccc(F)cc2)n1)c1ccccc1
Homo sapiens
  IC50: 8 nM
Mus musculus [10]
  Inhibition: 19%
[13]
  IC50: 11 nM

## CN1CCN(c2ccc3c(n2)nc(-c2ccc(F)cc2)n3-c2ccnc(NC3CCCC3)n2)CC1
Homo sapiens
  IC50: 1 nM
Rattus norvegicus [1]
  Swelling: 55%
Cytochrome P450 3A4
  IC50: > 2000 nM
[2]
  IC50: > 10000 nM
Mus musculus [3]
  ED50: 1.41 mg/kg
[4]
  IC50: > 10000 nM
[5]
  bioavailability: 72.8%
Cytochrome P450 1A2
  IC50: > 2000 nM
[6]
  IC50: > 10000 nM
Rattus norvegicus [7]
  ED50: 4.22 mg/kg
[17]
  IC50: > 10000 nM
[8]
  half-life: 4.1 h
[9]
  IC50: > 80000 nM
Mus musculus [10]
  Inhibition: 94%
[11]
  IC50: > 10000 nM
[12]
  IC50: 47 nM
[13]
  IC50: 15 nM
[14]
  IC50: 1500 nM
[18]
  IC50: > 10000 nM
Cytochrome P450 2D6
  IC50: > 2000 nM
Cytochrome P450 2C9
  IC50: > 2000 nM
[15]
  IC50: > 10000 nM
[16]
  IC50: > 10000 nM

## C[C@H](Nc1nccc(-c2[nH]c(C3(O)CCN(C)CC3)nc2-c2ccc(F)cc2)n1)c1ccccc1
Homo sapiens
  IC50: 0.1 nM
[5]
  bioavailability: 10%
Mus musculus [10]
  Inhibition: 83%
[13]
  IC50: 2 nM

## C[C@H](Nc1cc(-c2[nH]c(C3(O)CCN(C)CC3)nc2-c2ccc(F)cc2)ccn1)c1ccccc1
Homo sapiens
  IC50: 3 nM
Mus musculus [10]
  Inhibition: 42%
[13]
  IC50: 7 nM

## C[C@H](Nc1cc(-c2sc(C3CCN(C)CC3)nc2-c2ccc(F)cc2)ccn1)c1ccccc1
Homo sapiens
  IC50: 0.6 nM
Rattus norvegicus [1]
  Swelling: 57%
Cytochrome P450 3A4
  IC50: > 2000 nM
[2]
  IC50: > 10000 nM
Mus musculus [3]
  ED50: 2.06 mg/kg
[4]
  IC50: 1700 nM
[5]
  bioavailability: 20.3%
Cytochrome P450 1A2
  IC50: > 2000 nM
[6]
  IC50: > 10000 nM
Rattus norvegicus [7]
  ED50: 7 mg/kg
[17]
  IC50: > 10000 nM
[8]
  half-life: 12.5 h
[9]
  IC50: > 80000 nM
Mus musculus [10]
  Inhibition: 88%
[19]
  IC50: 1100 nM
[11]
  IC50: > 10000 nM
[12]
  IC50: 261 nM
[13]
  IC50: 18 nM
[14]
  IC50: 1900 nM
[20]
  IC50: 700 nM
[18]
  IC50: 2100 nM
Cytochrome P450 2D6
  IC50: > 2000 nM
Cytochrome P450 2C9
  IC50: > 2000 nM
[15]
  IC50: > 10000 nM
[16]
  IC50: 8000 nM

## CN1CCC(O)(c2nc(-c3ccc(F)cc3)c(-c3ccncc3)o2)CC1
Homo sapiens
  IC50: 180 nM

## CN1CCC(O)(c2nc(-c3ccc(F)cc3)c(-c3ccncc3)s2)CC1
Homo sapiens
  IC50: 145 nM

## CN1CCC(O)(c2nc(-c3ccc(F)cc3)c(-c3ccncc3)[nH]2)CC1
Homo sapiens
  IC50: 15 nM

## C[C@H](Nc1cc(-c2oc(C3(O)CCN(C)CC3)nc2-c2ccc(F)cc2)ccn1)c1ccccc1
Homo sapiens
  IC50: 3 nM
Mus musculus [10]
  Inhibition: 21%
[13]
  IC50: 9 nM

## FC(F)(F)c1cccc(-c2nc(C3CCNCC3)cn2-c2ccnc(NC3CCCCC3)n2)c1
Homo sapiens
  IC50: 2 nM
Mus musculus [10]
  Inhibition: 77%
[13]
  IC50: 8 nM

## Fc1ccc(-c2nc(C3CCNCC3)cn2-c2ccnc(NC3CCCCC3)n2)cc1
Homo sapiens
  IC50: 0.8 nM
Mus musculus [10]
  Inhibition: 29%
[13]
  IC50: 5 nM
